Screens deposited in PubChem by several laboratories.
Compounds with a hit are over-represented: about 1.3% of the library has one in this group of screens.
Casp6 inh = human caspase-6 inhibitors, primary screen, biochemical, VEID-R110 fluorescence, single point, set 2; P55212; purified caspase-6, Z-VEID-R110 cleavage fluorescence; inhibition, % at 12.5 µM; 0.53% of 350,000 active;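 active = mean inhibition across replicates at least about 35%, with every replicate also reaching that limit, limit read from the data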
Target sequence (P55212 24-179 limits assumed): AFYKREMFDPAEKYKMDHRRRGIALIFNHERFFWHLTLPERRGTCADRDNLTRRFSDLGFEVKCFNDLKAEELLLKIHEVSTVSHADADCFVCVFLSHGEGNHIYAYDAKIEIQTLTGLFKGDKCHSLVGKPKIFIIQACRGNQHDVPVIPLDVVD
Target sequence (P55212 194-293 limits assumed): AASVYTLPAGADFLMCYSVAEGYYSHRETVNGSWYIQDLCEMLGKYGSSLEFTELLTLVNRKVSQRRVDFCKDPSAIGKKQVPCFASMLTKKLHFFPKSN
TDP2 absorb = human TDP2 enzyme inhibitors, primary screen, biochemical, epi absorbance, recombinant enzyme; Tyrosyl-DNA phosphodiesterase 2 (Homo sapiens), O95551; T5PNP hydrolysis, p-nitrophenol absorbance 415 nm; inhibition, % at 12.8 µM; 0.34% of 370,000 active;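 active = inhibition above the mean of all tested compounds plus 3 SD, set per campaign, cut at about 25% in these data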
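System: recombinant human TDP2 / Amount: 120 nM TDP2 per well / Also added: 5 mM T5PNP chromogenic substrate / Doses: 12.8 µM single point, 1% DMSO / Incubation: 2 h at 37 °C / Detection: p-Nitrophenol epi absorbance / Evaluation: % inhibition relative to enzyme-containing and enzyme-free wells / Repeats: singlicate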
ARFGAP1 inh = inhibitors of rat ARFGAP1 GAP activity, primary screen, biochemical, fluorescence polarization, GDP tracer; ADP-ribosylation factor GTPase-activating protein 1 (Rattus norvegicus), Q62848; Arfgap1-stimulated ARF1 GTP hydrolysis, GDP FP detection; inhibition, % at 16.5 µM; 0.26% of 360,000 active; AID 651572, 2012;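 active = inhibition above a per-plate limit, mean inhibition of low control wells plus 3 SD, cut at about 25% in these data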
Target sequence (Q62848 1-136 limits assumed): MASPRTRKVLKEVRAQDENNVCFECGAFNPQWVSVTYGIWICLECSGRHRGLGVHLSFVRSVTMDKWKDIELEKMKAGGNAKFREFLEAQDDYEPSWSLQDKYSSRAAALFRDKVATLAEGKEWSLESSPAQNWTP
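Material: truncated rat Arfgap1 GAP domain; Incubation: compound-enzyme preincubation 20 min, reaction 120 min, detection 60 min, 25 °C; Read-out: percent inhibition of Arfgap1-stimulated GTP hydrolysis; Technique: FP, GDP Alexa 633 tracer displaced from anti-GDP antibody, 620/688 nm; Controls: No-Arfgap1 wells (100%) versus DMSO full-reaction wells (0%); Replication: single well per compound.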
ASAP1 inh = inhibitors of human ASAP1 ArfGAP activity, primary screen, biochemical, fluorescence polarization | AID 624377, 2012 | inhibition, % at 16.5 µM | Arf-GAP with SH3 domain, ANK repeat and PH domain-containing protein 1 (Homo sapiens), … | 0.19% of 360,000 active | ASAP1-stimulated ARF1 GTP hydrolysis, GDP FP detection; in the data active = inhibition above about 25%
LEDGF integ inh = blockers of LEDGF/p75-dependent integrase strand transfer – biochemical, TR-FRET, high throughput, primary screen; HIV-1 integrase (with human LEDGF/p75); TR-FRET IN-LEDGF/p75 DNA integration, Eu/Cy5; inhibition, % at 3.7 µM; 0.64% of 370,000 active; AID 743269, 2014;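 active = inhibition above the screen-wide mean plus 3 SD, cut at about 13% in these data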;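 also: signal is the Cy5 over europium emission ratio at 671 and 618 nm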
IN multimer up = HIV-1 IN multimer formation enhancers, counter-screen for LEDGF/p75 integration inhibitor project, biochemical, TR-FRET. shares compounds with LEDGF integ inh. TR-FRET HIV-1 integrase multimerization. activation, % at 7.7 µM. 17% of 2,000 active; in the data active = activation above about 8.9%
TR-FRET interf = TR-FRET optical interference artefacts, confirmation, artefact control for LEDGF/p75-dependent integration inhibitor project, biochemical, HIV-1 IN multimerization; AID 1053135, 2014; shares compounds with LEDGF integ inh; inhibition, % at 7.7 µM; TR-FRET optical interference counterscreen; 2,000 tested, under 10 active;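 active = inhibition above the mean over all tested compounds plus 3 SD, which no compound reached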
LEDGF integ conf = inhibitors of HIV-1 IN-LEDGF/p75 DNA integration, confirmation, biochemical, TR-FRET; shares compounds with LEDGF integ inh; TR-FRET LEDGF/p75-dependent HIV-1 integration; inhibition, % at 3.7 µM; 36% of 2,000 active; AID 1053136, 2014; in the data active = inhibition above about 14%
Hits are given with their value; 0 = inactive; - = no result given.

SMILES	Casp6 inh	TDP2 absorb	ARFGAP1 inh	ASAP1 inh	LEDGF integ inh	IN multimer up	TR-FRET interf	LEDGF integ conf
CCOC(=O)CCCCC(=O)c1[nH]c(=O)[nH]c1CSc1nnc2c3ccccc3n(C(C)C)c2n1	-	0	0	0	28	0	0	0
COc1ccc(C(=O)OCC(=O)NC2CCCCCCC2)cc1OC	0	0	0	0	27	0	0	0
COc1ccc(-n2nc3cc(C)c(N)cc3n2)cc1Cl	0	0	0	0	14.8	0	0	0
CCC(=O)c1ccc(OCC(O)Cn2cnc3ccccc32)cc1 (stereo unspecified)	-	0	0	0	36	11	0	0
CC(C(=O)Nc1cccc([N+](=O)[O-])c1)n1nnc2ccccc21 (stereo unspecified)	-	0	0	0	82	0	0	0
O=C(Nc1nccs1)Oc1ccccc1	-	0	0	0	16	0	0	0
O=C1NC(=S)NC1=Cc1ccco1	44	0	0	0	56	0	0	41
CCn1c(CNC(=O)c2ccccc2F)nnc1SCC(=O)NC1CCCCC1C (stereo unspecified)	0	0	0	0	0	-	-	-
NS(=O)(=O)c1ccc(-c2ccc(/C=C3\C(=O)Nc4cc(Cl)ccc43)o2)cc1	0	0	0	0	0	-	-	-
C[C@@H]1CN([C@H](C)CO)C(=O)c2cc(NC(=O)Nc3ccccc3)ccc2O[C@H]1CN(C)Cc1ccc(C(F)(F)F)cc1	0	-	-	-	-	-	-	-
COc1ccc(OC)c(NS(=O)(=O)c2ccc(-n3cccn3)cc2)c1	0	0	0	0	0	-	-	-
CC1(C(=O)NCCC(F)(F)F)Cc2c(-c3cccc(C(N)=O)c3)ccnc2O1 (stereo unspecified)	0	0	0	0	14	0	0	0
Cc1nnc(SCC2=C(C(=O)O)N3C(=O)C(NC(=O)Cn4cnnn4)C3SC2)s1 (stereo unspecified)	-	0	0	0	0	-	-	-
COC(=O)/C(=C/Nc1ccc(O)cc1)[N+](=O)[O-]	-	0	0	0	24.8	0	0	0
COC(=O)C[C@H]1C[C@H]2c3cc(NC(=O)Cc4ccncc4)ccc3O[C@H]2[C@@H](CO)O1	0	0	0	0	14.4	0	0	0
COC(=O)/C(=C/Nc1ccccc1)[N+](=O)[O-]	-	0	0	0	0	-	-	-
COc1ccc(N2C(=O)CSC2c2cccc(F)c2)cc1 (stereo unspecified)	0	0	0	0	29	0	0	0
CN1/C(=C\C(=O)COC(=O)c2ccc([N+](=O)[O-])o2)C(C)(C)c2ccccc21	0	0	0	0	0	-	-	-
O=C(NN1C(=O)/C(=C/c2ccc(O)c(O)c2)SC1=S)c1ccccc1	45	0	0	0	30	12	0	54
CCOC(=O)NC(=O)COC(=O)c1ccc(Sc2ncn[nH]2)c([N+](=O)[O-])c1	0	0	0	0	0	-	-	-
Cc1ccnc(NC(=O)CCC(=O)N(CC(=O)NC(C)(C)C)c2ccc3c(c2)OCCO3)c1	0	0	0	0	0	-	-	-
C[C@@H]1CN([C@H](C)CO)C(=O)c2cc(-c3cccc(C(=O)N(C)C)c3)cnc2O[C@@H]1CN(C)C(=O)Cc1ccccn1	0	-	-	-	-	-	-	-
CCc1nnc(NC(=O)c2oc3cc(C)c(C)cc3c2C)s1	-	0	0	0	16	0	0	0
O=C(CCN1CCCCCC1)c1ccccc1	-	0	0	0	0	-	-	-
CN(C)/C=N/c1ncn(-c2ncc(C(F)(F)F)cc2Cl)n1	0	0	0	0	17.1	0	0	0
SMILES	Casp6 inh	TDP2 absorb	ARFGAP1 inh	ASAP1 inh	LEDGF integ inh	IN multimer up	TR-FRET interf	LEDGF integ conf
COc1ccc(-n2c(Cn3c(=O)sc4ccccc43)nnc2SCC(=O)N2CCCC2)cc1	0	0	0	0	31.9	0	0	0
C=C(C)CSc1nc2sc3c(c2c(=O)n1-c1ccccc1)CCN(C)C3	0	0	0	0	0	-	-	-
O=C1/C(=C\c2ccco2)NC(=S)N1c1ccccc1	0	0	0	0	16	0	0	17
CCCCC[C@H](C)N1C[C@H](COCc2ccccc2)Oc2cc(N3CC[C@H](O)C3)ccc2S1(=O)=O	0	0	0	0	0	-	-	-
CN(C)CCn1nnnc1SCC1=C(C(=O)O)N2C(=O)[C@@H](NC(=O)Cc3csc(N)n3)[C@H]2SC1	-	0	0	0	23.5	0	0	19.4
CN(CCC#N)C(=O)COC(=O)c1c2c(nc3ccccc13)/C(=C\c1ccco1)CC2	0	0	0	0	49.7	20.7	0	70.0
COCCCC1CCN(C(=O)C2CCC(=O)N(CCCc3ccccc3)C2)CC1 (stereo unspecified)	0	0	0	0	20	0	0	0
CCn1cc(Br)c(-c2nc3ccccc3c(=O)n2N)n1	-	0	0	0	0	-	-	-
N#Cc1ccccc1NC(=O)COC(=O)/C=C/c1cn(-c2ccccc2)nc1-c1ccc(Cl)cc1	0	0	0	0	0	-	-	-
O=C(CSc1nc2ccc(NC(=O)CSc3nnnn3Cc3ccccc3)cc2s1)Nc1ccccc1	-	0	0	0	0	-	-	-
C=CCSC1=N/C(=C\c2cc(OCC)c(OC(C)=O)c([N+](=O)[O-])c2)C(=O)S1	-	0	0	0	32	0	0	0
Cc1nnc(NC(=O)CSc2nnc(-c3ccccc3)n2C)s1	0	0	0	0	18	0	0	0
NC(=O)/C(=C\c1ccc([N+](=O)[O-])o1)c1ccco1	0	0	0	0	22.1	0	0	27.9
C=CCCC1CN(Cc2ccc(OC)cc2)S(=O)(=O)c2c(Oc3ccc(C(C)C)cc3)cccc2O1 (stereo unspecified)	0	0	0	0	0	-	-	-
O=c1c2ccccc2nc2n1CCC2	-	0	0	0	15	0	0	34
Cn1c(=O)c2c(nc(NCc3ccccc3)n2C)n(C)c1=O	-	0	0	0	0	-	-	-
O=C(O)C[C@@H]1CC[C@@H](NC(=O)c2ccccc2F)[C@H](CO)O1	0	-	-	-	-	-	-	-
